Measured values as given in ChEMBL document CHEMBL1154217, “Antimalarial and cytotoxic depsidones from the fungus Chaetomium brasiliense” (J Nat Prod, 2009).
Values after ≈ are worked out from the molar mass of the structure shown. Active and inactive are the calls of the source. No cut-off for these calls is given here.

Assays:
[1] = system: Plasmodium falciparum; assay: Antimalarial activity against multi drug-resistant Plasmodium falciparum K1 assessed as [3H]hypoxanthine uptake after 18 hrs by microculture radioisotope technique; format: functional, organism-based
In short: (§1)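 Multidrug-resistant P. falciparum K1 was cultured by the Trager and Jensen method and tested in vitro by microculture radioisotope technique. Growth was read as [³H]-hypoxanthine uptake, and IC50 was taken as the concentration giving 50% reduction in parasite growth. Artemisinin served as the reference standard.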

[2] = system: Mycobacterium tuberculosis; assay: Antimycobacterial activity against Mycobacterium tuberculosis H37Ra after 4 days by almar blue assay; format: functional; conditions: 96 h
In short: (§2)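 M. tuberculosis H37Ra was tested by microplate Alamar Blue assay (MABA), with isoniazid and kanamycin sulfate as reference drugs.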

[3] = system: Candida albicans; assay: Antifungal activity against Candida albicans by XTT assay; format: functional, organism-based
In short: (§3)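 Clinical isolate of Candida albicans tested by an assay modified from the soluble formazan (XTT) method. Viable cells were quantified from XTT formazan absorbance at 450 nm. Amphotericin B served as the reference substance.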

[4] = system: KB; assay: Cytotoxicity against human KB cells by SRB assay; format: functional, cell-based
[5] = Cytotoxicity against human BC1 cells by SRB assay; format: functional, cell-based
[6] = system: NCI-H187; assay: Cytotoxicity against human NCI-H187 cells by SRB assay; format: functional, cell-based
[7] = Cytotoxicity against human KKU100 cells by MTT assay; format: functional, cell-based
[8] = Cytotoxicity against human KKU-M139 cells by MTT assay; format: functional, cell-based
[9] = Cytotoxicity against human KKU-M156 cells by MTT assay; format: functional, cell-based
[10] = Cytotoxicity against human KKU-M214 cells by MTT assay; format: functional, cell-based
[11] = Cytotoxicity against human KKU-M213 cells by MTT assay; format: functional, cell-based
[12] = system: Mycobacterium tuberculosis; assay: Antimycobacterial activity against Mycobacterium tuberculosis H37Ra at > 50 ug/mL after 4 days by almar blue assay; format: functional, organism-based; in short: as §2
[13] = system: Candida albicans; assay: Antifungal activity against Candida albicans at > 50 ug/mL by XTT assay; format: functional, organism-based; in short: as §3
[14] = system: KB; assay: Cytotoxicity against human KB cells at > 50 ug/mL by SRB assay; format: functional, cell-based
[15] = system: BC1; assay: Cytotoxicity against human BC1 cells at > 50 ug/mL by SRB assay; format: functional, cell-based
[16] = system: Plasmodium falciparum; assay: Antimalarial activity against multi drug-resistant Plasmodium falciparum K1 assessed as [3H]hypoxanthine uptake at > 50 ug/mL after 18 hrs by microculture radioisotope technique; format: functional, organism-based; in short: as §1

| SMILES | IC50 [1] | MIC [2] | IC50 [3] | IC50 [4] | IC50 [5] | IC50 [6] | IC50 [7] | IC50 [8] | IC50 [9] | IC50 [10] | IC50 [11] | Activity [12] | Activity [13] | Activity [14] | Activity [15] | Activity [16] |
| --- | --- | --- | --- | --- | --- | --- | --- | --- | --- | --- | --- | --- | --- | --- | --- | --- |
| CC(C)=CC(=O)c1c(O)cc2c(c1C)OC(=O)c1c(C)cc(O)c(C=O)c1O2 [MOLLICELLINE K] | 1.2 µg/mL (≈ 3.14 µM) | 12.5 µg/mL (≈ 32.7 µM) | 1.2 µg/mL (≈ 3.14 µM) | 1.9 µg/mL (≈ 4.97 µM) | 6.8 µg/mL (≈ 17.8 µM) | 0.35 µg/mL (≈ 0.915 µM) | 4.46 µg/mL (≈ 11.7 µM) | 13.9 µg/mL (≈ 36.5 µM) | 6.65 µg/mL (≈ 17.4 µM) | 4.92 µg/mL (≈ 12.9 µM) | – | – | – | – | – | – |
| COc1cc2c(c(C)c1C(=O)C=C(C)C)OC(=O)c1c(C)cc(O)c(C=O)c1O2 [MOLLICELLIN L] | 3.4 µg/mL (≈ 8.58 µM) | – | – | 33.9 µg/mL (≈ 85.5 µM) | – | 9.5 µg/mL (≈ 24 µM) | – | 8.55 µg/mL (≈ 21.6 µM) | 6.04 µg/mL (≈ 15.2 µM) | 4.51 µg/mL (≈ 11.4 µM) | 13.2 µg/mL (≈ 33.3 µM) | inactive | inactive | – | – | – |
| Cc1c2c(cc3c1C(=O)CC(C)(C)O3)Oc1c(C=O)c(O)c(Cl)c(C)c1C(=O)O2 [MOLLICELLIN M] | 2.9 µg/mL (≈ 6.96 µM) | – | – | – | – | 0.68 µg/mL (≈ 1.63 µM) | 6.28 µg/mL (≈ 15.1 µM) | – | – | – | – | inactive | inactive | inactive | inactive | – |
| COc1c(O)c2c(c(C)c1C(=O)C=C(C)C)Oc1c(C=O)c(O)cc(C)c1C(=O)O2 [MOLLICELLIN C] | 9.1 µg/mL (≈ 22.1 µM) | – | 49.9 µg/mL (≈ 121 µM) | 46.3 µg/mL (≈ 112 µM) | – | 3.1 µg/mL (≈ 7.52 µM) | 5.12 µg/mL (≈ 12.4 µM) | 2.51 µg/mL (≈ 6.09 µM) | 4.18 µg/mL (≈ 10.1 µM) | 3.35 µg/mL (≈ 8.12 µM) | 3.2 µg/mL (≈ 7.76 µM) | inactive | – | – | inactive | – |
| Cc1c2ccncc2c(C)c2c1[nH]c1ccccc12 [ELLIPTECINE] | – | – | – | – | 0.26 µg/mL (≈ 1.06 µM) | – | 7.11 µg/mL (≈ 28.9 µM) | 1.21 µg/mL (≈ 4.91 µM) | 2.02 µg/mL (≈ 8.2 µM) | 0.21 µg/mL (≈ 0.853 µM) | 0.3 µg/mL (≈ 1.22 µM) | – | – | – | – | – |
| C[C@@H]1CC[C@H]2[C@@H](C)C(=O)O[C@@H]3O[C@@]4(C)CC[C@@H]1[C@]32OO4 [ARTEMISININ] | 0.001 µg/mL (≈ 0.00354 µM) | – | – | – | – | – | – | – | – | – | – | – | – | – | – | – |
| C[C@@H]1[C@H](O)[C@@H](C)/C=C/C=C/C=C/C=C/C=C/C=C/C=C/[C@H](O[C@@H]2O[C@H](C)[C@@H](O)[C@H](N)[C@@H]2O)C[C@@H]2O[C@](O)(C[C@@H](O)C[C@@H](O)[C@H](O)CC[C@@H](O)C[C@@H](O)CC(=O)O[C@H]1C)C[C@H](O)[C@H]2C(=O)O [AMPHOTERICIN B] | – | – | 0.034 µg/mL (≈ 0.0368 µM) | – | – | – | – | – | – | – | – | – | – | – | – | – |
| NC[C@H]1O[C@H](O[C@H]2[C@H](O)[C@@H](O[C@H]3O[C@H](CO)[C@@H](O)[C@H](N)[C@H]3O)[C@H](N)C[C@@H]2N)[C@H](O)[C@@H](O)[C@@H]1O.O=S(=O)(O)O [KANAMYCIN SULFATE] | – | 2.5 µg/mL | – | – | – | – | – | – | – | – | – | – | – | – | – | – |
| COc1c(O)c2c(c(C)c1C(=O)C=C(C)C)Oc1c(C=O)c(O)c(Cl)c(C)c1C(=O)O2 [MOLLICELLIN E] | 3.2 µg/mL (≈ 7.16 µM) | – | 39.7 µg/mL (≈ 88.8 µM) | – | – | 1 µg/mL (≈ 2.24 µM) | 4.83 µg/mL (≈ 10.8 µM) | 5.03 µg/mL (≈ 11.3 µM) | 5.22 µg/mL (≈ 11.7 µM) | 7.81 µg/mL (≈ 17.5 µM) | 4.44 µg/mL (≈ 9.94 µM) | inactive | – | – | – | – |
| CC(C)=CCc1c(O)cc2c(c1C)OC(=O)c1c(C)c(Cl)c(O)c(C=O)c1O2 [MOLLICELLIN J] | 4.9 µg/mL (≈ 12.2 µM) | – | – | 29.1 µg/mL (≈ 72.2 µM) | – | 23.3 µg/mL (≈ 57.8 µM) | – | – | – | – | – | inactive | – | – | – | – |
| Cc1c2c(c(O)c3c1C(=O)CC(C)(C)O3)OC(=O)c1c(C)c(Cl)c(O)c(C=O)c1O2 [MOLLICELLIN F] | – | – | – | 37.9 µg/mL (≈ 87.6 µM) | – | 13.1 µg/mL (≈ 30.3 µM) | 5.21 µg/mL (≈ 12 µM) | 5.21 µg/mL (≈ 12 µM) | 5.36 µg/mL (≈ 12.4 µM) | 4.4 µg/mL (≈ 10.2 µM) | 4.98 µg/mL (≈ 11.5 µM) | inactive | – | – | – | inactive |
| Cc1cc(O)c(C=O)c2c1C(=O)Oc1c(O)c3c(c(C)c1O2)C(=O)CC(C)(C)O3 [MOLLICELLIN N] | – | – | – | 25.9 µg/mL (≈ 65 µM) | – | 13.5 µg/mL (≈ 33.9 µM) | 6.46 µg/mL (≈ 16.2 µM) | 4.34 µg/mL (≈ 10.9 µM) | 2.9 µg/mL (≈ 7.28 µM) | 5.05 µg/mL (≈ 12.7 µM) | 3 µg/mL (≈ 7.53 µM) | inactive | inactive | – | – | inactive |
| NNC(=O)c1ccncc1 [ISONIAZID] | – | 0.05 µg/mL (≈ 0.365 µM) | – | – | – | – | – | – | – | – | – | – | – | – | – | – |
| Cc1cc(O)c(C=O)c2c1C(=O)Oc1c(cc3c(c1C)C(=O)CC(C)(C)O3)O2 [MOLLICELLIN B] | 4.7 µg/mL (≈ 12.3 µM) | – | – | 37.1 µg/mL (≈ 97 µM) | – | 14.7 µg/mL (≈ 38.4 µM) | 4.63 µg/mL (≈ 12.1 µM) | 11.7 µg/mL (≈ 30.5 µM) | 15.7 µg/mL (≈ 41 µM) | 4.5 µg/mL (≈ 11.8 µM) | 6.94 µg/mL (≈ 18.2 µM) | inactive | inactive | – | – | – |
| CC(C)=CCc1c(O)cc2c(c1C)OC(=O)c1c(C)cc(O)c(C=O)c1O2 [MOLLICELLIN H] | – | – | – | 16.6 µg/mL (≈ 45.1 µM) | – | 3.9 µg/mL (≈ 10.6 µM) | – | – | – | – | – | inactive | – | – | – | – |
